Assays:
PKCβ2 = PKCβ2 (Homo sapiens, UniProt P05771); assay: Kinase inhibition assay; format: biochemical
GSK-3 = GSK-3 inhibition in the presence of 10 µM ATP; format: biochemical; settings: read-out: GSK-3 IC50; tested in the presence of 10 µM ATP
[1] = system: human SMA patient fibroblasts; assay: SMN protein level in SMA patient fibroblasts by western blot; format: cell-based; settings: 72 h
How it was run: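 Fibroblasts from SMA patients were exposed to test compound (20, 25 or 30 μM) or DMSO vehicle for 72 h. SMN protein was assessed by Western blot and quantified from three separate experiments.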

[2] = system: primary immature cortical neurons; assay: Oxidative stress; format: cell-based
How it was run: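 Primary cortical neurons were exposed to test compound (20 μM) with or without homocysteic acid (HCA, 5 mM), which depletes glutathione. Survival was read by MTT assay after 48 h and expressed as percent of the no-inhibitor control, mean ± SEM. Live/dead staining with calcein AM and ethidium homodimer was done in parallel.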

Δ7 SMA KO mouse [3] = assay: Δ7 SMA KO neonatal mouse model: survival, body weight, tolerability; format: in vivo
Δ7 SMA KO mouse [4] = assay: Δ7 SMA KO mouse model: negative geotaxis test; format: in vivo; settings: 75 mg/kg once a day
Δ7 SMA KO mouse [5] = assay: Δ7 SMA KO mouse model: tube test; format: in vivo; settings: 75 mg/kg once a day; postnatal day 6, 8, 10 and 12
[6] = system: human SMA patient fibroblasts; settings: commercially available GSK-3 inhibitors; cited from earlier work

PKCβ2, sequence (P05771 1-673 isoform P05771-2): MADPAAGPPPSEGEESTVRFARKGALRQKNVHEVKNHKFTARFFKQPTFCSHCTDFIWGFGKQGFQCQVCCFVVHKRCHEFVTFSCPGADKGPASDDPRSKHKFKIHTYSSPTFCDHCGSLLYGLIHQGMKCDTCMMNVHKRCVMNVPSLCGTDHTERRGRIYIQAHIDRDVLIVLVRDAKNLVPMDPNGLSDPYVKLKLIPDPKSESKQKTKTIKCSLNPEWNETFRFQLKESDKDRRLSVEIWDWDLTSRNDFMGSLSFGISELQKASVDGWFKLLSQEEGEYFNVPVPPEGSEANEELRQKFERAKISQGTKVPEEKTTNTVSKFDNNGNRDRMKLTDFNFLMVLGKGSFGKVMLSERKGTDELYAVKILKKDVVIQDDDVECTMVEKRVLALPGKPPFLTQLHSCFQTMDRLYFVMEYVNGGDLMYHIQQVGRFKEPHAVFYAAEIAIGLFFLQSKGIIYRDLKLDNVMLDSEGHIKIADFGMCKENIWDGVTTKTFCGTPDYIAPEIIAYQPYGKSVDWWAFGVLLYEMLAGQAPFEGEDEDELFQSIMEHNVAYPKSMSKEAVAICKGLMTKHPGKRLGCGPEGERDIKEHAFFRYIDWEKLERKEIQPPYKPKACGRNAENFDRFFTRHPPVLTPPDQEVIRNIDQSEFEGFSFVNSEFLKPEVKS

Cn1cc(C2=C(c3coc4ccccc34)C(=O)NC2=O)c2cc(Br)ccc21 [BIP-135, 3-(5-bromo-1-methyl-1H-indol-3-yl)-4-(benzofuran-3-yl)pyrrole-2,5-dione]
IC50 (PKCβ2): 219 nM | IC50 (GSK-3): […] | increase in SMN levels compared to vehicle treated cells ([1]; 25 µM, western blot): 7 fold | toxicity in SMA patient fibroblasts (bell-shaped dose-response) ([1]; higher concentrations): some toxicity at higher concentrations | protection of HCA-treated cortical neurons (survival) ([2]; 20 µM, HCA 5 mM, MTT assay, HCA alone approximately 25 percent survival): about 80% | protection in the HCA oxidative stress model ([2]; HCA 5 mM, MTT assay): able to protect at a lower concentration | toxicity to neurons exposed to compound alone ([2]; absence of HCA): No significant toxicity | tolerability / toxicity in SMA KO animals (Δ7 SMA KO mouse [3]; 75 mg/kg IP, 100% DMSO as vehicle): did not appear to be toxic and was well-tolerated | effect on SMA KO body weight versus vehicle (Δ7 SMA KO mouse [3]; 75 mg/kg once a day, p = 0.0435, after around P6): showed an improvement in body weight | overall motor function (geotaxis and tube test) (Δ7 SMA KO mouse [4]): did not improve the overall motor function | percent of KO mice that completed the geotaxis test (Δ7 SMA KO mouse [4]; P12, p = 0.0315): more KO animals treated with BIP-135 completed the geotaxis test | latency to complete the negative geotaxis test (Δ7 SMA KO mouse [4]; p = 0.0683): no significant treatment effects | tube test parameters (time hanging, number of pulls, hind-limb strength score, tube test score) (Δ7 SMA KO mouse [5]): no significant treatment effect

COc1ccc(CNC(=O)Nc2ncc([N+](=O)[O-])s2)cc1 [AR-A014418, reference compound]
protection in the HCA oxidative stress model ([2]; HCA 5 mM, MTT assay): provided some protection | elevation of SMN levels in vitro [6]: shown to elevate SMN levels in vitro

O=C1Cc2c([nH]c3ccc([N+](=O)[O-])cc23)-c2ccccc2N1 [alsterpaullone]
elevation of SMN levels in vitro [6]: shown to elevate SMN levels in vitro

CHIR98014
elevation of SMN levels in vitro [6]: shown to elevate SMN levels in vitro

Reference: article PMC3279955 (ACS chemical neuroscience, 2012)
